Measurements reported in ChEMBL document CHEMBL3286132, “Syntheses, characterization and evaluation of novel 2,6-diarylpiperidin-4-ones as potential analgesic-antipyretic agents” (Eur J Med Chem, 2014).

Experiments:
Rattus norvegicus [1] = assay: Antipyretic activity in Wistar rat assessed as reduction in Brewer's yeast-induced hyperthermia measured as rectal temperature at 60 mg/kg, po administered 18 hrs post challenge measured after 2 hrs post dose (reference value: 39.320 +/- 0.102 degC); format: functional
Summary of the method: (§1)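 Male Wistar rats (200-300 g), fasted, groups of 5. Fever induced by sc 15% brewer's yeast in normal saline (10 ml/kg). Rectal temperature taken with a digital thermometer inserted about 7 mm. After 18 h, rats at 38 °C or above were used. Dosed orally as suspension in 0.5% CMC; vehicle controls. Temperature then read at set times after dosing. Values are means of five.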

Rattus norvegicus [2] = assay: Antipyretic activity in Wistar rat assessed as reduction in Brewer's yeast-induced hyperthermia measured as rectal temperature at 60 mg/kg, po administered 18 hrs post challenge measured after 3 hrs post dose (reference value: 39.400 +/- 0.071 degC); format: functional; summary of the method: as §1
Mus musculus [3] = assay: Neurotoxicity in po dosed albino mouse assessed as alteration of motor activity […] by rotarod test; format: toxicity, organism-based; conditions: in vivo
[4] = Hydrolysis of the compound in simulated intestinal fluid at 10 mg after 120 mins by spectrophotometry; format: ADME; conditions: read-out: Drug degradation
Summary of the method: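 Samples shaken on an orbital shaker at 37 ± 2 °C in simulated intestinal fluid. Aliquots were drawn at 0, 15, 30, 45, 60, 75, 90, 105 and 120 min, then diluted, filtered and read spectrophotometrically at each compound's λmax. % hydrolysed = (A0 − A120)/A0 × 100.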

Mus musculus [5] = assay: Analgesic activity in albino mouse assessed as inhibition of acetic acid-induced writhing at 60 mg/kg, po administered 1 hr prior challenge relative to control; format: functional
Summary of the method: (§2)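 Male albino mice (25-30 g), fasted 20-24 h, groups of 5. Dosed orally as suspension in 0.5% sodium CMC; vehicle controls. 1 h later, 1% acetic acid in normal saline (10 ml/kg) given ip. Starting 5 min after injection, writhes counted over 30 min. Percent inhibition calculated from group mean writhes versus control.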

[6] = Partition co-efficient, log P of the compound in ocatanol-water by shake flask method; format: physicochemical; conditions: octanol/water
Summary of the method: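 Shake-flask method: 2 mg dissolved in 50 ml water plus 50 ml octanol, shaken 30 min and left 24 h to equilibrate. Phases were separated, and octanol-phase concentration was taken from absorbance against a standard curve. Log P was calculated from that concentration.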

Rattus norvegicus [7] = assay: Antipyretic activity in Wistar rat assessed as reduction in Brewer's yeast-induced hyperthermia measured as rectal temperature at 60 mg/kg, po administered 18 hrs post challenge measured after 1 hr post dose (reference value: 39.300 +/- 0.071 degC); format: functional; summary of the method: as §1
Rattus norvegicus [8] = assay: Antipyretic activity in Wistar rat assessed as reduction in Brewer's yeast-induced hyperthermia measured as rectal temperature at 150 mg/kg, po administered 18 hrs post challenge measured after 1 hr post dose (reference value: 39.300 +/- 0.071 degC); format: functional; summary of the method: as §1
Rattus norvegicus [9] = assay: Antipyretic activity in Wistar rat assessed as reduction in Brewer's yeast-induced hyperthermia measured as rectal temperature at 150 mg/kg, po administered 18 hrs post challenge measured after 2 hrs post dose (reference value: 39.320 +/- 0.102 degC); format: functional; summary of the method: as §1
Rattus norvegicus [10] = assay: Antipyretic activity in Wistar rat assessed as reduction in Brewer's yeast-induced hyperthermia measured as rectal temperature at 150 mg/kg, po administered 18 hrs post challenge measured after 3 hrs post dose (reference value: 39.400 +/- 0.071 degC); format: functional; summary of the method: as §1
Mus musculus [11] = assay: Neurotoxicity in albino mouse assessed as alteration of motor activity at 2 mg/kg, po measured after 60 mins for 60 secs by rotarod test; format: toxicity, organism-based; design: dose 2 mg/kg, route oral; conditions: in vivo
Summary of the method: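 Male albino mice on a 1 in. knurled wooden rod rotating at 6–10 rpm. Testing began 60 min after oral dosing. Neurological toxicity was defined as failure to stay on the rod for 1 min or more.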

Mus musculus [12] = assay: Analgesic activity in albino mouse assessed as inhibition of acetic acid-induced writhing at 10 mg/kg, po administered 1 hr prior challenge relative to control; format: functional; summary of the method: as §2

For `COc1ccc(C2C(C)C(=O)CC(c3ccc(F)cc3)N2C(=O)CN2CCN(C)CC2)cc1` (stereo not given), the T (Rattus norvegicus [1]) was 37.44 °C, the T (Rattus norvegicus [2]) was 37.1 °C and the Activity (Mus musculus [3]) was “Non-toxic”. It also gave a degraded at 2 h [4] of 2.51%, an inhibition in vivo at 60 mg/kg (Mus musculus [5]) of 55.2% and a logP [6] of 1.53. For the same compound, the T (Rattus norvegicus [7]) was 38.18 °C.

With `CC1C(=O)CC(c2ccc(F)cc2)N(C(=O)CN2CCN(C)CC2)C1c1ccc(Cl)cc1` (stereo not given) the T (Rattus norvegicus [1]) was 37.16 °C, the T (Rattus norvegicus [2]) was 37.18 °C and the Activity (Mus musculus [3]) was “Non-toxic”. For the same compound, the degraded at 2 h [4] was 4.49%, the inhibition in vivo at 60 mg/kg (Mus musculus [5]) was 65.5% and the logP [6] was 2.09. The T (Rattus norvegicus [7]) was 37.9 °C.

In the case of `CC1C(=O)CC(c2ccc(Cl)cc2)N(C(=O)CN2CCN(C)CC2)C1c1ccc(N(C)C)cc1` (stereo not given), the T (Rattus norvegicus [1]) is reported as 38.14 °C, the T (Rattus norvegicus [2]) is reported as 37.52 °C and the Activity (Mus musculus [3]) is reported as “Non-toxic”. It also gave a degraded at 2 h [4] of 77.6%, an inhibition in vivo at 60 mg/kg (Mus musculus [5]) of 28.1% and a logP [6] of 1.35. It also gave a T (Rattus norvegicus [7]) of 38.9 °C.

For `CC1C(=O)CC(c2ccc(Cl)cc2)N(C(=O)CCl)C1c1ccc(O)cc1` (stereo not given), the T (Rattus norvegicus [1]) was 38.5 °C, the T (Rattus norvegicus [2]) was 37.14 °C and the Activity (Mus musculus [3]) was “Non-toxic”. For the same compound, the degraded at 2 h [4] was 42.7%, the inhibition in vivo at 60 mg/kg (Mus musculus [5]) was 39.7% and the logP [6] was 1.05. For the same compound, the T (Rattus norvegicus [7]) was 38.92 °C.

With `COc1ccc(C2C(C)C(=O)CC(c3ccc(Cl)cc3)N2C(=O)CCl)cc1` (stereo not given) the T (Rattus norvegicus [1]) was 38.36 °C, the T (Rattus norvegicus [2]) was 37.2 °C and the Activity (Mus musculus [3]) was “Non-toxic”. For the same compound, the degraded at 2 h [4] was 2.68%, the inhibition in vivo at 60 mg/kg (Mus musculus [5]) was 44.1% and the logP [6] was 1.29. It also gave a T (Rattus norvegicus [7]) of 38.76 °C.

With `COc1ccc(C2C(C)C(=O)CC(c3ccc(Cl)cc3)N2C(=O)CN2CCN(C)CC2)cc1` (stereo not given) the T (Rattus norvegicus [1]) was 37.68 °C, the T (Rattus norvegicus [2]) was 37.28 °C and the Activity (Mus musculus [3]) was “Non-toxic”. For the same compound, the degraded at 2 h [4] was 18.8%, the inhibition in vivo at 60 mg/kg (Mus musculus [5]) was 53% and the logP [6] was 1.48. For the same compound, the T (Rattus norvegicus [7]) was 38.52 °C.

With `CC(=O)Nc1ccc(O)cc1` [ACETAMINOPHEN] the T (Rattus norvegicus [8]) was 37.88 °C, the T (Rattus norvegicus [9]) was 37.14 °C and the T (Rattus norvegicus [10]) was 37.1 °C.

With `CN1C(=O)CN=C(c2ccccc2)c2cc(Cl)ccc21` [DIAZEPAM] the Activity (Mus musculus [11]) was “Toxic”.

For `COc1ccc(C2C(C)C(=O)CC(c3ccc(F)cc3)N2C(=O)CCl)cc1` (stereo not given), the T (Rattus norvegicus [1]) was 37.9 °C, the T (Rattus norvegicus [2]) was 37.2 °C and the Activity (Mus musculus [3]) was “Non-toxic”. The degraded at 2 h [4] was 2.01%, the inhibition in vivo at 60 mg/kg (Mus musculus [5]) was 51.2% and the logP [6] was 1.42. The T (Rattus norvegicus [7]) was 38.58 °C.

For `CC1C(=O)CC(c2ccc(F)cc2)N(C(=O)CCl)C1c1ccc(Cl)cc1` (stereo not given), the T (Rattus norvegicus [1]) was 37.54 °C, the T (Rattus norvegicus [2]) was 37.16 °C and the Activity (Mus musculus [3]) was “Non-toxic”. The degraded at 2 h [4] was 1.17%, the inhibition in vivo at 60 mg/kg (Mus musculus [5]) was 57.6% and the logP [6] was 1.72. For the same compound, the T (Rattus norvegicus [7]) was 38.14 °C.

In the case of `CC1C(=O)CC(c2ccc(F)cc2)N(C(=O)CCl)C1c1ccc(O)cc1` (stereo not given), the T (Rattus norvegicus [1]) is reported as 38.3 °C, the T (Rattus norvegicus [2]) is reported as 37.16 °C and the Activity (Mus musculus [3]) is reported as “Non-toxic”. For the same compound, the degraded at 2 h [4] was 43.2%, the inhibition in vivo at 60 mg/kg (Mus musculus [5]) was 51.2% and the logP [6] was 1.14. It also gave a T (Rattus norvegicus [7]) of 38.72 °C.

For `CC1C(=O)CC(c2ccc(Cl)cc2)N(C(=O)CCl)C1c1ccc(N(C)C)cc1` (stereo not given), the T (Rattus norvegicus [1]) was 38.56 °C, the T (Rattus norvegicus [2]) was 37.86 °C and the Activity (Mus musculus [3]) was “Non-toxic”. It also gave a degraded at 2 h [4] of 76.8%, an inhibition in vivo at 60 mg/kg (Mus musculus [5]) of 17.8% and a logP [6] of 1.24. For the same compound, the T (Rattus norvegicus [7]) was 39 °C.

`O=C(O)Cc1ccccc1Nc1c(Cl)cccc1Cl` [DICLOFENAC SODIUM] gave an inhibition in vivo at 10 mg/kg (Mus musculus [12]) of 56.5%.
